Experimental data published in ChEMBL document CHEMBL1133648, “Synthesis, stability, antiviral activity, and protease-bound structures of substrate-mimicking constrained macrocyclic inhibitors of HIV-1 protease” (J Med Chem, 2000).
pKi: −log10 of the molar value.

What was measured:
[1] = biological target: Human immunodeficiency virus type 1 protease (Human immunodeficiency virus 1) (UniProt Q72874); conditions: MT2
[2] = system: MT2; assay: (§1) Concentration required for causing death in 10% or less of cells in the absence of virus in MT2 cells infected with HIV-1 237288 strain; format: functional, Homo sapiens
Procedure, shortened: (§2)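 Cytotoxicity controls run alongside the Melbourne antiviral test: uninfected MT2 cells at 5 × 10⁴ per well in RF10, or PBMCs at 3.75 × 10⁵ per well in RF10/IL-2, exposed to duplicate drug dilutions made from a 20 mM stock in 60% v/v ethanol. Incubated 6–7 days at 37 °C, 5% CO₂, then viable cells counted by trypan blue exclusion. CC₁₀ is the highest concentration keeping counts ≥90% of the cell-only control.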

[3] = system: MT2; assay: Concentration of compound causing death in 10% or less of cells in the absence of virus in MT2 cells infected with HIV-2 strain (ROD); format: functional, Homo sapiens
Procedure, shortened: as §2

[4] = biological target: Human immunodeficiency virus type 1 protease (Human immunodeficiency virus 1) (UniProt Q72874); conditions: PBMC
[5] = system: Human immunodeficiency virus 1; assay: Concentration required for causing death in 10% or less of cells in the absence of virus in PBMC cells infected with HIV-1 237288 strain; format: functional
Procedure, shortened: as §2

[6] = biological target: Human immunodeficiency virus type 1 protease (Human immunodeficiency virus 1, UniProt Q72874); assay: Inhibitory constant against HIV-1 protease
[7] = system: MT2; assay: Concentration which causing death in 10% or less of cells in the absence of virus in MT2 cells infected with HIV-1 strain 237288
Procedure, shortened: as §2

[8] = system: MT2; assay: as §1; format: functional, Human immunodeficiency virus 1
Procedure, shortened: as §2

[9] = system: MT2; assay: Concentration required for causing death in 10% or less of cells in the absence of virus on MT2 cells infected with HIV-1 strain 237288; format: functional, Homo sapiens
Procedure, shortened: as §2

[10] = biological target: Human immunodeficiency virus type 1 protease (Human immunodeficiency virus 1) (UniProt Q72874); assay: Inhibition of virion associated RT activity relative to untreated, infected control in PBMC cells infected with HIV-1 237288 strain; format: cell-based
Procedure, shortened: (§3)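 Drug dilutions, from a 20 mM stock in 60% v/v ethanol, added in duplicate to MT2 cells (5 × 10⁴ in RF10) or PBMCs (3.75 × 10⁵ in RF10/IL-2). Virus added immediately after: HIV-1 #237288 or HIV-2 ROD, 200 TCID₅₀ for MT2 or 300 TCID₅₀ for PBMC. After 6–7 days at 37 °C, supernatant virus precipitated with PEG and virion RT counted by scintillation, as % of virus-only control. IC₅₀ and IC₉₀ are the concentrations giving 50% and 90% reduction.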

[11] = biological target: Human immunodeficiency virus type 1 protease (Human immunodeficiency virus 1) (UniProt Q72874); assay: Inhibition of virion associated RT activity (90% decrease) relative to untreated, infected control on MT2 cells infected with HIV-1 237288 strain; format: cell-based
Procedure, shortened: as §3

With `CC(C)CCN(C[C@@H](O)[C@@H]1Cc2ccc(cc2)OCCCCCC(=O)N[C@@H](C(C)C)C(=O)N1)S(=O)(=O)c1ccc(N)cc1` the IC90 [1] was 220 nM, the CC10 [2] was 10000 nM and the CC10 [3] was 10000 nM. It also gave an IC90 [4] of 880 nM and a CC10 [5] of 50000 nM.
`CC[C@@H](C)[C@@H]1NC(=O)[C@@H](NC[C@@H](O)[C@H](Cc2ccccc2)NC(=O)[C@@H](NC(=O)c2ccc3ccccc3n2)C(C)C)Cc2ccc(cc2)OCCCNC1=O` was tested, and the pKi [6] was 9.52.
`CC(C)CN(C[C@@H](O)[C@H](Cc1ccccc1)NC(=O)O[C@H]1CCOC1)S(=O)(=O)c1ccc(N)cc1` showed a CC10 [7] of 10000 nM.
In the case of `CC(C)(C)NC(=O)[C@@H]1CN(Cc2cccnc2)CCN1C[C@@H](O)C[C@@H](Cc1ccccc1)C(=O)N[C@H]1c2ccccc2C[C@H]1O.O`, the IC90 [1] was 93 nM, the CC10 [8] was 10000 nM and the CC10 [5] was 10000 nM.
With `CCC(C)[C@@H]1NC(=O)[C@@H](NC[C@@H](O)C[C@@H](Cc2ccccc2)C(=O)N[C@H]2c3ccccc3C[C@H]2O)Cc2ccc(cc2)OCCCCCNC1=O` (stereo not given in full) the CC10 [9] was 30000 nM, the CC10 [3] was 30000 nM and the IC90 [10] was 220 nM. For the same compound, the IC90 [11] was 100 nM and the CC10 [5] was 50000 nM.
